Active and inactive are the calls of the source. The rule behind the calls is not given here.
Experiments:
Amaranthus retroflexus [1] = assay: Herbicidal activity against Amaranthus retroflexus assessed as growth inhibition at 1 kg/ha postemergence treatment by glasshouse test; type: functional; conditions: post-emergence, read-out: GI
In short: (§1)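 Glasshouse screen with pre- or postemergence application at 1.0 kg/ha. Result given as percent inhibition of plant growth; norflurazon and glyphosate used as controls.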

Puccinia triticina [2] = assay: Fungicidal activity against Puccinia triticina assessed as inhibition of disease development in compound treated leaf pieces at 60 ppm relative to untreated control (wheat-preventative); type: functional
In short: (§2)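 Preventative leaf-piece test on host tissue (tomato, vine, wheat or barley). Formulated compound applied at 200, 60 and 20 ppm before spore inoculation. Disease scored 3–9 days after inoculation, depending on the pathogen, as percent inhibition of disease development versus untreated controls. Values are the mean across replicates.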

Alternaria solani [3] = assay: Fungicidal activity against Alternaria solani assessed as inhibition of disease development in compound treated leaf pieces at 20 ppm relative to untreated control (tomato-preventative); type: functional; in short: as §2
Puccinia triticina [4] = assay: Fungicidal activity against Puccinia triticina assessed as inhibition of disease development in compound treated leaf pieces at 200 ppm relative to untreated control (wheat-curative); type: functional
In short: (§3)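 Curative wheat leaf-piece test against Puccinia triticina. Leaf pieces inoculated with spores first, then treated with formulated compound at 200, 60 or 20 ppm. Disease scored 3–9 days after inoculation as percent inhibition versus untreated controls. Values are the mean across replicates.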

Arabidopsis thaliana = assay: Herbicidal activity against Arabidopsis thaliana assessed as growth inhibition at 10 ppm by 96-well plate test; type: functional; conditions: read-out: GI
In short: (§4)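 96-well plate herbicide screen: Arabidopsis thaliana at 10 ppm and Poa annua at 32 ppm, two replicates. Plates incubated seven days in a controlled-environment cabinet. Each replicate scored 0 (no visible effect) or 99 (herbicidal effect); values are the mean of the two. Atrazine used as reference.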

Puccinia triticina [5] = assay: Fungicidal activity against Puccinia triticina assessed as inhibition of disease development in compound treated leaf pieces at 20 ppm relative to untreated control (wheat-preventative); type: functional; in short: as §2
Phytophthora infestans [6] = assay: Fungicidal activity against Phytophthora infestans assessed as inhibition of disease development in compound treated leaf pieces at 200 ppm relative to untreated control (tomato-preventative); type: functional; in short: as §2
[7] = test system: Blumeria graminis f. sp. tritici; assay: Fungicidal activity against Blumeria graminis f. sp. tritici assessed as inhibition of disease development in compound treated leaf pieces at 200 ppm relative to untreated control (wheat-preventative); type: functional
Poa annua = assay: Herbicidal activity against Poa annua assessed as growth inhibition at 32 ppm by 96-well plate test; type: functional; conditions: read-out: GI; in short: as §4
Alternaria solani [8] = assay: Fungicidal activity against Alternaria solani assessed as inhibition of mycelia growth at 2 ppm; type: functional, organism-based
In short: (§5)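 Mycelial growth test in 96-well plates: compound incorporated into artificial growth medium at 2 ppm, two replicates per rate. Each well scored 99 for complete, 55 for partial or 0 for no inhibition. Values are the mean across replicates; azoxystrobin and prochloraz used as positive controls.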

Lolium perenne [9] = assay: Herbicidal activity against Lolium perenne (perennial ryegrass) assessed as growth inhibition at 1 kg/ha postemergence treatment by glasshouse test; type: functional; conditions: post-emergence, read-out: GI; in short: as §1
Digitaria sanguinalis [10] = assay: Herbicidal activity against Digitaria sanguinalis (hairy crabgrass) assessed as growth inhibition at 1 kg/ha preemergence treatment by glasshouse test; type: functional; conditions: pre-emergence, read-out: GI; in short: as §1
Plasmopara viticola [11] = assay: Fungicidal activity against Plasmopara viticola assessed as inhibition of disease development in compound treated leaf pieces at 200 ppm relative to untreated control (grapevine-preventative); type: functional; in short: as §2
Aphididae = assay: Insecticidal activity against Aphididae (aphids) assessed as mortality at 1000 ppm by leaf-disk assay; type: functional, organism-based
In short: (§6)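 Leaf-disk assay at 1000 ppm, three replicates. Plates kept 5–9 days in controlled-environment cabinets. Mortality judged against untreated wells: 99 for significant mortality, 0 otherwise. Values are the mean of three; thiamethoxam and indoxacarb used as positive controls.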

Triticum aestivum [12] = assay: Phytotoxicity against Triticum aestivum (wheat) plant at 60 ppm; type: organism-based; conditions: in vivo
Alternaria solani [13] = assay: Fungicidal activity against Alternaria solani assessed as inhibition of disease development in compound treated leaf pieces at 60 ppm relative to untreated control (tomato-preventative); type: functional; in short: as §2
Alternaria solani [14] = assay: Fungicidal activity against Alternaria solani assessed as inhibition of disease development in compound treated leaf pieces at 200 ppm relative to untreated control (tomato-preventative); type: functional; in short: as §2
Puccinia triticina [15] = assay: Fungicidal activity against Puccinia triticina assessed as inhibition of disease development in compound treated leaf pieces at 200 ppm relative to untreated control (wheat-preventative); type: functional; in short: as §2
Amaranthus retroflexus [16] = assay: Herbicidal activity against Amaranthus retroflexus assessed as growth inhibition at 1 kg/ha preemergence treatment by glasshouse test; type: functional; conditions: pre-emergence, read-out: GI; in short: as §1
Puccinia triticina [17] = assay: Fungicidal activity against Puccinia triticina assessed as inhibition of disease development in compound treated leaf pieces at 20 ppm relative to untreated control (wheat-curative); type: functional; in short: as §3
Lolium perenne [18] = assay: Herbicidal activity against Lolium perenne (perennial ryegrass) assessed as growth inhibition at 1 kg/ha preemergence treatment by glasshouse test; type: functional; conditions: pre-emergence, read-out: GI; in short: as §1
Triticum aestivum [19] = assay: Phytotoxicity against Triticum aestivum (wheat) plant at 200 ppm; type: organism-based; conditions: in vivo
Pythium dissimile = assay: Fungicidal activity against Pythium dissimile assessed as inhibition of mycelia growth at 2 ppm; type: functional, organism-based; in short: as §5
Puccinia triticina [20] = assay: Fungicidal activity against Puccinia triticina assessed as inhibition of disease development in compound treated leaf pieces at 60 ppm relative to untreated control (wheat-curative); type: functional; in short: as §3
Fusarium graminearum = assay: Fungicidal activity against Fusarium graminearum assessed as inhibition of mycelia growth at 2 ppm; type: functional, organism-based; in short: as §5
Pyrenophora teres [21] = assay: Fungicidal activity against Pyrenophora teres assessed as inhibition of disease development in compound treated leaf pieces at 200 ppm relative to untreated control (barley-preventative); type: functional; in short: as §2
Echinochloa crus-galli [22] = assay: Herbicidal activity against Echinochloa crus-galli (barnyard grass) at 1.5 kg/ha preemergence treatment measured after 10 days by glasshouse test; type: functional; conditions: pre-emergence, 240 h
In short: (§7)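 Glasshouse pre/postemergence test, each treatment in triplicate. Above-ground fresh weight measured 10 days after treatment. Result expressed as percent inhibition versus control, from 0 (no control) to 100 (complete control); glyphosate used as positive control.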

Pyrenophora teres [23] = assay: Fungicidal activity against Pyrenophora teres assessed as inhibition of disease development in compound treated leaf pieces at 60 ppm relative to untreated control (barley-preventative); type: functional; in short: as §2
Parastagonospora nodorum = assay: Fungicidal activity against Phaeosphaeria nodorum assessed as inhibition of disease development in compound treated leaf pieces at 20 ppm relative to untreated control (wheat preventative); type: functional; in short: as §2
Plasmopara viticola [24] = assay: Fungicidal activity against Plasmopara viticola assessed as inhibition of disease development in compound treated leaf pieces at 20 ppm relative to untreated control (grapevine-preventative); type: functional; in short: as §2
Brassica napus [25] = assay: Herbicidal activity against Brassica napus (oilseed rape) at 1.5 kg/ha preemergence treatment measured after 10 days by glasshouse test; type: functional; conditions: pre-emergence, 240 h; in short: as §7
[26] = test system: Blumeria graminis f. sp. tritici; assay: Fungicidal activity against Blumeria graminis f. sp. tritici assessed as inhibition of disease development in compound treated leaf pieces at 20 ppm relative to untreated control (wheat-preventative); type: functional
[27] = test system: Blumeria graminis f. sp. tritici; assay: Fungicidal activity against Blumeria graminis f. sp. tritici assessed as inhibition of disease development in compound treated leaf pieces at 60 ppm relative to untreated control (wheat-preventative); type: functional
Heliothis virescens = assay: Insecticidal activity against Lepidoptera Heliothis virescens (tobacco budworm) assessed as mortality at 1000 ppm by leaf-disk assay; type: functional, organism-based; in short: as §6
Botrytis cinerea = assay: Fungicidal activity against Botryotinia fuckeliana assessed as inhibition of mycelia growth at 2 ppm; type: functional, organism-based; in short: as §5
Phytophthora infestans [28] = assay: Fungicidal activity against Phytophthora infestans assessed as inhibition of disease development in compound treated leaf pieces at 60 ppm relative to untreated control (tomato-preventative); type: functional; in short: as §2
Stellaria media [29] = assay: Herbicidal activity against Stellaria media assessed as growth inhibition at 1 kg/ha postemergence treatment by glasshouse test; type: functional; conditions: post-emergence, read-out: GI; in short: as §1
Pyrenophora teres [30] = assay: Fungicidal activity against Pyrenophora teres assessed as inhibition of disease development in compound treated leaf pieces at 20 ppm relative to untreated control (barley-preventative); type: functional; in short: as §2
Brassica napus [31] = assay: Herbicidal activity against Brassica napus (oilseed rape) at 1.5 kg/ha postemergence treatment measured after 10 days by glasshouse test; type: functional; conditions: post-emergence, 240 h; in short: as §7
Phytophthora infestans [32] = assay: Fungicidal activity against Phytophthora infestans assessed as inhibition of disease development in compound treated leaf pieces at 20 ppm relative to untreated control (tomato-preventative); type: functional; in short: as §2
Digitaria sanguinalis [33] = assay: Herbicidal activity against Digitaria sanguinalis (hairy crabgrass) assessed as growth inhibition at 1 kg/ha postemergence treatment by glasshouse test; type: functional; conditions: post-emergence, read-out: GI; in short: as §1
Phytophthora infestans [34] = assay: Fungicidal activity against Phytophthora infestans assessed as inhibition of mycelia growth at 200 ppm; type: functional, organism-based
Zymoseptoria tritici = assay: Fungicidal activity against Zymoseptoria tritici assessed as inhibition of mycelia growth at 100 ppm; type: functional, organism-based
Stellaria media [35] = assay: Herbicidal activity against Stellaria media assessed as growth inhibition at 1 kg/ha preemergence treatment by glasshouse test; type: functional; conditions: pre-emergence, read-out: GI; in short: as §1
Echinochloa crus-galli [36] = assay: Herbicidal activity against Echinochloa crus-galli (barnyard grass) at 1.5 kg/ha postemergence treatment measured after 10 days by glasshouse test; type: functional; conditions: post-emergence, 240 h; in short: as §7
Plasmopara viticola [37] = assay: Fungicidal activity against Plasmopara viticola assessed as inhibition of disease development in compound treated leaf pieces at 60 ppm relative to untreated control (grapevine-preventative); type: functional; in short: as §2

`CC(C)Nc1nc(Cl)nc(NCc2ccc(Cl)nc2)n1` gave an inhibition of growth at 1000 g/ha (Amaranthus retroflexus [1]) of 100%, an inhibition at 60 ppm (Puccinia triticina [2]) of 70% and an inhibition at 20 ppm (Alternaria solani [3]) of 0%. The inhibition at 200 ppm (Puccinia triticina [4]) was 100%, the inhibition of growth at 10 ppm (Arabidopsis thaliana) was 99% and the inhibition at 20 ppm (Puccinia triticina [5]) was 0%. It also gave an inhibition at 200 ppm (Phytophthora infestans [6]) of 0%, an inhibition at 200 ppm [7] of 90% and an inhibition of growth at 32 ppm (Poa annua) of 0%. For the same molecule, the inhibition (Alternaria solani [8]) was “inactive”, the inhibition of growth at 1000 g/ha (Lolium perenne [9]) was 80% and the inhibition of growth at 1000 g/ha (Digitaria sanguinalis [10]) was 0%. For the same molecule, the inhibition at 200 ppm (Plasmopara viticola [11]) was 0%, the mortality (Aphididae) was “inactive” and the Activity (Triticum aestivum [12]) was “Toxic”. It also gave an inhibition at 60 ppm (Alternaria solani [13]) of 0%, an inhibition at 200 ppm (Alternaria solani [14]) of 0% and an inhibition at 200 ppm (Puccinia triticina [15]) of 100%. It also gave an inhibition of growth at 1000 g/ha (Amaranthus retroflexus [16]) of 100%, an inhibition at 20 ppm (Puccinia triticina [17]) of 100% and an inhibition of growth at 1000 g/ha (Lolium perenne [18]) of 70%. The Activity (Triticum aestivum [19]) was “Toxic”, the inhibition (Pythium dissimile) was “inactive” and the inhibition at 60 ppm (Puccinia triticina [20]) was 100%. For the same molecule, the inhibition (Fusarium graminearum) was “inactive”, the inhibition at 200 ppm (Pyrenophora teres [21]) was 0% and the inhibition at 1500 g/ha (Echinochloa crus-galli [22]) was 68.9%. For the same molecule, the inhibition at 60 ppm (Pyrenophora teres [23]) was 0%, the inhibition at 20 ppm (Parastagonospora nodorum) was 0% and the inhibition at 20 ppm (Plasmopara viticola [24]) was 0%. The inhibition at 1500 g/ha (Brassica napus [25]) was 100%, the inhibition at 20 ppm [26] was 0% and the inhibition at 60 ppm [27] was 0%. The mortality (Heliothis virescens) was “inactive”, the inhibition (Botrytis cinerea) was “inactive” and the inhibition at 60 ppm (Phytophthora infestans [28]) was 0%. The inhibition of growth at 1000 g/ha (Stellaria media [29]) was 100%, the inhibition at 20 ppm (Pyrenophora teres [30]) was 0% and the inhibition at 1500 g/ha (Brassica napus [31]) was 100%. For the same molecule, the inhibition at 20 ppm (Phytophthora infestans [32]) was 0%, the inhibition of growth at 1000 g/ha (Digitaria sanguinalis [33]) was 0% and the inhibition (Phytophthora infestans [34]) was “inactive”. The inhibition (Zymoseptoria tritici) was “Active”, the inhibition of growth at 1000 g/ha (Stellaria media [35]) was 80% and the inhibition at 1500 g/ha (Echinochloa crus-galli [36]) was 68.6%. The inhibition at 60 ppm (Plasmopara viticola [37]) was 0%.

— ChEMBL document CHEMBL3046679, “Design, synthesis, and biological activities of arylmethylamine substituted chlorotriazine and methylthiotriazine compounds” (J Agric Food Chem, 2011)
